Source: ChEMBL document CHEMBL3526002, “Tissue distribution and identification of radioactivity components at elimination phase after oral administration of [¹⁴C]CS-1036, an α-amylase inhibitor, to rats” (Drug Metab Dispos, 2013)

Legend:
Design in all cases: dose 5 mg/kg, dosed compound name [14C]CS-1036, route oral
Conditions in all cases: in vivo
[1] = Drug uptake in albino F344/DuCrlCrlj rat trachea at 5 mg/kg, po after 4 hrs by liquid scintillation counting; format: ADME, organism-based
Thymus [2] = experiment: Drug uptake in albino F344/DuCrlCrlj rat thymus at 5 mg/kg, po after 8 hrs by liquid scintillation counting; format: ADME, organism-based
Heart [3] = experiment: Drug uptake in albino F344/DuCrlCrlj rat heart at 5 mg/kg, po after 8 hrs by liquid scintillation counting; format: ADME, organism-based
Aorta [4] = experiment: Drug uptake in albino F344/DuCrlCrlj rat aorta at 5 mg/kg, po after 8 hrs by liquid scintillation counting; format: ADME, organism-based
Pancreas [5] = experiment: Drug uptake in albino F344/DuCrlCrlj rat pancreas assessed as ng equivalent of CS-1036 at 5 mg/kg, po after 1 hr by liquid scintillation counting; format: ADME, organism-based
[6] = Drug uptake in albino F344/DuCrlCrlj rat brown fat assessed as ng equivalent of CS-1036 at 5 mg/kg, po after 1 hr by liquid scintillation counting; format: ADME, organism-based, Brown adipose tissue
[7] = Drug uptake in albino F344/DuCrlCrlj rat urinary bladder assessed as ng equivalent of CS-1036 at 5 mg/kg, po after 1 hr by liquid scintillation counting; format: ADME, organism-based
[8] = Drug uptake in albino F344/DuCrlCrlj rat thyroid gland assessed as ng equivalent of CS-1036 at 5 mg/kg, po after 72 hrs by liquid scintillation counting; format: ADME, organism-based
[9] = Drug uptake in albino F344/DuCrlCrlj rat fat assessed as ng equivalent of CS-1036 at 5 mg/kg, po after 336 hrs by liquid scintillation counting; format: ADME, organism-based, Adipose tissue
Summary of the method: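 Male F344/DuCrlCrlj rats (bought at 7 weeks, acclimatized 5–6 days; 159–167 g; n = 3 per time point) received a single oral dose of [14C]CS-1036 at 5 mg/kg. White adipose tissue was collected after abdominal aortic bleeding at 1, 4, 8, 24, 72, 168 or 336 h. Samples were counted by LSC with external-standard efficiency correction. Results were converted to ng equivalents per g from specific activity and sample weight.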

Heart [10] = experiment: Drug uptake in albino F344/DuCrlCrlj rat heart assessed as ng equivalent of CS-1036 at 5 mg/kg, po after 4 hrs by liquid scintillation counting; format: ADME, organism-based
Kidney [11] = experiment: Drug uptake in albino F344/DuCrlCrlj rat kidney assessed as ng equivalent of CS-1036 at 5 mg/kg, po after 72 hrs by liquid scintillation counting; format: ADME, organism-based
[12] = Drug uptake in albino F344/DuCrlCrlj rat bone marrow assessed as ng equivalent of CS-1036 at 5 mg/kg, po after 72 hrs by liquid scintillation counting; format: ADME, organism-based
Aorta [13] = experiment: Drug uptake in albino F344/DuCrlCrlj rat aorta assessed as ng equivalent of CS-1036 at 5 mg/kg, po after 336 hrs by liquid scintillation counting; format: ADME, organism-based
[14] = Drug uptake in albino F344/DuCrlCrlj rat brown fat at 5 mg/kg, po after 24 hrs by liquid scintillation counting; format: ADME, organism-based, Brown adipose tissue
[15] = Drug uptake in albino F344/DuCrlCrlj rat skeletal muscle at 5 mg/kg, po after 24 hrs by liquid scintillation counting; format: ADME, organism-based, Muscle tissue
[16] = Drug uptake in albino F344/DuCrlCrlj rat trachea assessed as ng equivalent of CS-1036 at 5 mg/kg, po after 168 hrs by liquid scintillation counting; format: ADME, organism-based
[17] = Drug uptake in albino F344/DuCrlCrlj rat mandibular gland assessed as ng equivalent of CS-1036 at 5 mg/kg, po after 168 hrs by liquid scintillation counting; format: ADME, organism-based
Thymus [18] = experiment: Drug uptake in albino F344/DuCrlCrlj rat thymus assessed as ng equivalent of CS-1036 at 5 mg/kg, po after 168 hrs by liquid scintillation counting; format: ADME, organism-based
Pancreas [19] = experiment: Drug uptake in albino F344/DuCrlCrlj rat pancreas at 5 mg/kg, po after 72 hrs by liquid scintillation counting; format: ADME, organism-based
Harderian gland [20] = experiment: Drug uptake in albino F344/DuCrlCrlj rat harderian gland assessed as ng equivalent of CS-1036 at 5 mg/kg, po after 8 hrs by liquid scintillation counting; format: ADME, organism-based
Liver [21] = experiment: Drug uptake in albino F344/DuCrlCrlj rat liver assessed as ng equivalent of CS-1036 at 5 mg/kg, po after 8 hrs by liquid scintillation counting; format: ADME, organism-based
Cerebrum [22] = experiment: Drug uptake in albino F344/DuCrlCrlj rat cerebrum assessed as ng equivalent of CS-1036 at 5 mg/kg, po after 24 hrs by liquid scintillation counting; format: ADME, organism-based
Summary of the method: (§1)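 Single oral [14C]CS-1036 at 5 mg/kg was given to male rats (159–167 g; n = 3). Cerebrum was collected after aortic bleeding at 1, 4, 8, 24, 72, 168 or 336 h, weighed, and homogenized in 2 volumes of saline. A 0.5 ml aliquot was solubilized in Soluene-350 and counted by LSC with external-standard correction. Results are in ng equivalent/g tissue from specific activity and sample weight.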

Adrenal gland = experiment: Drug uptake in albino F344/DuCrlCrlj rat adrenal gland at 5 mg/kg, po after 168 hrs by liquid scintillation counting; format: ADME, organism-based
Cerebrum [23] = experiment: Drug uptake in albino F344/DuCrlCrlj rat cerebrum at 5 mg/kg, po after 4 hrs by liquid scintillation counting; format: ADME, organism-based; summary of the method: as §1
Blood = experiment: Drug uptake in albino F344/DuCrlCrlj rat blood at 5 mg/kg, po after 336 hrs by liquid scintillation counting; format: ADME, organism-based
Summary of the method: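 Male F344/DuCrlCrlj rats (159–167 g; n = 3 per time point) received a single oral dose of [14C]CS-1036 at 5 mg/kg. Blood was taken from the abdominal aorta at 1, 4, 8, 24, 72, 168 and 336 h. Radioactivity was counted by LSC with external-standard efficiency correction. Results were converted to ng equivalent of CS-1036/ml using specific activity and sample volume, and reported as mean + S.D.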

Harderian gland [24] = experiment: Drug uptake in albino F344/DuCrlCrlj rat harderian gland at 5 mg/kg, po after 336 hrs by liquid scintillation counting; format: ADME, organism-based
[25] = Drug uptake in albino F344/DuCrlCrlj rat thyroid gland at 5 mg/kg, po after 336 hrs by liquid scintillation counting; format: ADME, organism-based
Liver [26] = experiment: Drug uptake in albino F344/DuCrlCrlj rat liver at 5 mg/kg, po after 336 hrs by liquid scintillation counting; format: ADME, organism-based
[27] = Drug uptake in albino F344/DuCrlCrlj rat thyroid gland assessed as ng equivalent of CS-1036 at 5 mg/kg, po after 24 hrs by liquid scintillation counting; format: ADME, organism-based
Kidney [28] = experiment: Drug uptake in albino F344/DuCrlCrlj rat kidney assessed as ng equivalent of CS-1036 at 5 mg/kg, po after 24 hrs by liquid scintillation counting; format: ADME, organism-based
Spleen = experiment: Drug uptake in albino F344/DuCrlCrlj rat spleen assessed as ng equivalent of CS-1036 at 5 mg/kg, po after 24 hrs by liquid scintillation counting; format: ADME, organism-based
Pancreas [29] = experiment: Drug uptake in albino F344/DuCrlCrlj rat pancreas assessed as ng equivalent of CS-1036 at 5 mg/kg, po after 24 hrs by liquid scintillation counting; format: ADME, organism-based

For `C[C@H]1O[C@@H](O[C@H]2[C@H](O)[C@@H](O)[C@@H](O[14C@H]3[14C@H](O)[14CH2]N[14C@@H]3[14CH2]O)O[C@@H]2CO)[C@H](O)[C@@H](O)[C@@H]1O`, which Radiolabel recovery [1] is on record?
The Radiolabel recovery was 31.1 ngequiv/g.

What about the Radiolabel recovery (Thymus [2]) of the same molecule?
Its Radiolabel recovery is 43.4 ngequiv/g.

And the Radiolabel recovery (Heart [3])?
The Radiolabel recovery was 27.2 ngequiv/g.

And the Radiolabel recovery (Aorta [4])?
Its Radiolabel recovery is 57.3 ngequiv/g.

And the Radiolabel recovery (Pancreas [5])?
Its Radiolabel recovery is 11 ngequiv/g.

And the Radiolabel recovery [6]?
The Radiolabel recovery was 4.1 ngequiv/g.

What about the Radiolabel recovery [7] of the same molecule?
Its Radiolabel recovery is 520 ngequiv/g.

What about the Radiolabel recovery [8] of the same molecule?
Its Radiolabel recovery is 42.7 ngequiv/g.

What about the Radiolabel recovery [9] of the same molecule?
Its Radiolabel recovery is 63 ngequiv/g.

And the Radiolabel recovery (Heart [10])?
Its Radiolabel recovery is 7 ngequiv/g.

What about the Radiolabel recovery (Kidney [11]) of the same molecule?
The Radiolabel recovery was 29.7 ngequiv/g.

What about the Radiolabel recovery [12] of the same molecule?
The Radiolabel recovery was 18.1 ngequiv/g.

And the Radiolabel recovery (Aorta [13])?
The Radiolabel recovery was 10.8 ngequiv/g.

What about the Radiolabel recovery [14] of the same molecule?
The Radiolabel recovery was 200 ngequiv/g.

And the Radiolabel recovery [15]?
The Radiolabel recovery was 34.4 ngequiv/g.

And the Radiolabel recovery [16]?
Its Radiolabel recovery is 10.4 ngequiv/g.

What about the Radiolabel recovery [17] of the same molecule?
Its Radiolabel recovery is 7 ngequiv/g.

What about the Radiolabel recovery (Thymus [18]) of the same molecule?
The Radiolabel recovery was 5.4 ngequiv/g.

What about the Radiolabel recovery (Pancreas [19]) of the same molecule?
The Radiolabel recovery was 186 ngequiv/g.

And the Radiolabel recovery (Harderian gland [20])?
The Radiolabel recovery was 24.5 ngequiv/g.

What about the Radiolabel recovery (Liver [21]) of the same molecule?
The Radiolabel recovery was 116 ngequiv/g.

What about the Radiolabel recovery (Cerebrum [22]) of the same molecule?
The Radiolabel recovery was 1.5 ngequiv/g.

What about the Radiolabel recovery (Adrenal gland) of the same molecule?
The Radiolabel recovery was 78.9 ngequiv/g.

What about the Radiolabel recovery (Cerebrum [23]) of the same molecule?
Its Radiolabel recovery is 12.2 ngequiv/g.

What about the Radiolabel recovery (Blood) of the same molecule?
The Radiolabel recovery was 5.27 ngequiv/ml.

What about the Radiolabel recovery (Harderian gland [24]) of the same molecule?
Its Radiolabel recovery is 5.08 ngequiv/g.

And the Radiolabel recovery [25]?
Its Radiolabel recovery is 14.5 ngequiv/g.

And the Radiolabel recovery (Liver [26])?
The Radiolabel recovery was 7.76 ngequiv/g.

What about the Radiolabel recovery [27] of the same molecule?
Its Radiolabel recovery is 20 ngequiv/g.

What about the Radiolabel recovery (Kidney [28]) of the same molecule?
The Radiolabel recovery was 16 ngequiv/g.

What about the Radiolabel recovery (Spleen) of the same molecule?
Its Radiolabel recovery is 10.4 ngequiv/g.

And the Radiolabel recovery (Pancreas [29])?
Its Radiolabel recovery is 25 ngequiv/g.
